Shown are actives, neighbours in structure and some others; about 3.7% of the full set was active somewhere.
Insulin prom inh – inhibitors of insulin promoter-driven GFP, primary screen, imaging, TRM-6 cells (human fetal islet line), eGFP reporter, cell count; reporter expression induced with tamoxifen; inhibition, % at 2 µM; actives 0.9% (n = 130,000); AID 1273, 2008;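 active = inhibition above the mean plus 3 SD, with well images judged a real hit on visual review, cut at about 60% in these data, passing the limit was not always enough; inconclusive = inhibition over the cutoff but images rejected on review; inactive = inhibition not above the cutoff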
HMGR II inh – inhibitors of E. faecalis class II HMGR, primary screen, biochemical, Enterococcus faecalis; actives 0.41% (n = 190,000); purified E. faecalis HMGR, NADPH absorbance 340 nm kinetic; inhibition, % at 10 µM;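 active = inhibition above a set limit, the median over all tested compounds plus 3 SD, cut at about 9.5% in these data; inconclusive = no clear call, values can overlap the other calls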;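 also: enzyme runs in reverse so mevalonate oxidation gives rising NADPH absorbance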
Yeast life ext – compounds extending yeast replicative lifespan, primary screen, S. cerevisiae, OD615 | S. cerevisiae growth with nicotinamide; deaD strain in restrictive glucose medium | inhibition of the nicotinamide effect, % at 10 µM | actives 0.68% (n = 130,000) | AID 775, 2007;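 active = inhibition above a set limit, placed 3 SD over the median of all compounds, cut at about 26% in these data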
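Material: Modified budding yeast, DeaD strain | Medium: Restrictive glucose medium | Probe or stimulus: 1.5 mM nicotinamide | Dosing: Single dose 10 µM compound, 0.25% DMSO | Times: 48 h at 30 °C | Technique: OD615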
RAM network inh – inhibitors of the yeast RAM network, primary screen, dse1pr::URA3 reporter, 5-FOA selection; S. cerevisiae dse1pr::URA3 reporter, 5-FOA growth OD615, 2 d; analog-sensitive cbk1-as2 kinase mutant strain; inhibition, % at 50 µM; AID 868, 2007; actives 1.8% (n = 190,000);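 active = inhibition above a set limit, 3 SD over mean compound inhibition, cut at about 8.4% in these data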;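 also: inhibition rescues growth on 5-FOA so higher OD means more RAM inhibition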
Yeast growth inh – growth inhibitors of yeast BB579 in restrictive medium, primary screen, yeast lifespan-shortening project, S. cerevisiae. actives 0.51% (n = 140,000). inhibition, % at 10 µM. OD615, 48 h;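 active = inhibition above a set limit, 3 SD over the mean compound inhibition, cut at about 44% in these data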
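Test system: DeaD yeast strain BB579 / Buffer or medium: restrictive glucose-based CSMM-D medium / Doses: single 10 µM dose / Schedule: 4 h cell preincubation, 48 h compound exposure, 30 °C humidified / Technique: culture absorbance at 615 nm / Controls: amphotericin B positive control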
RAM efflux-def – 5-FOA growth of efflux-deficient control yeast, dose response, counter-screen for RAM network inhibitor project, S. cerevisiae, OD615; shares compounds with RAM network inh; S. cerevisiae efflux-deficient reporter strain, 5-FOA growth OD615, 2 days; max inhibition, %; 1,200 tested, under 10 active; call rule not given here
A number is an active result; . = inactive; ? = inconclusive; / = no result given.

SMILES | Insulin prom inh | HMGR II inh | Yeast life ext | RAM network inh | Yeast growth inh | RAM efflux-def
NC(=O)CSc1nnc(-c2ccccc2Br)n1-c1cccc(C(F)(F)F)c1 | . | . | . | . | . | /
N#CC(Nc1ccccc1)c1ccccc1OCc1ccccc1 (stereo not given) | . | . | . | 14 | . | .
COc1cc(Cl)c(C)cc1NC(=O)COC(=O)c1cc[n+]([O-])cc1 | . | . | / | . | / | /
CCCCNC(=O)CNC(=S)N(Cc1ccccc1F)C1CCCCC1 | . | . | / | . | / | /
CCCC(=O)C1=C(O)C(C(=O)OC)C(C)(C)CC1=Nc1cccc2ccccc12 (stereo not given) | . | . | / | 12 | . | .
Cc1oc2ccc(OC(=O)c3cccs3)cc2c1C(=O)OC(C)C | . | . | . | 14 | . | .
O=C(NCc1n[nH]c(=S)n1-c1cccc(Cl)c1)c1cccs1 | . | . | / | . | / | /
O=C(O)/C=C/C(=O)NC1CCCCC1 | / | . | . | . | . | /
CN(C)S(=O)(=O)c1ccc2nnn(O)c2c1 | . | . | / | . | / | /
Cc1c(C(=O)O)sc2nc(C)n(C)c(=O)c12 | / | . | . | . | . | /
O=[N+]([O-])c1ccc(CSc2nnc(SCc3ccc(Cl)cc3)s2)cc1 | . | . | . | . | . | /
Cc1cccc(NC(=S)NCCC(c2ccccc2)c2ccccc2)c1 | . | . | . | . | . | /
CCNC(=O)CSc1nnc(-c2ccccc2Br)n1-c1cccc(C(F)(F)F)c1 | . | . | . | 12 | . | .
Cc1cc(C)c(Nc2cc(S(=O)(=O)O)c(N)c3c2C(=O)c2ccccc2C3=O)c(C)c1 | / | . | 35 | 26 | . | .
O=C(CSc1nc2ccccc2c(=O)n1CCC(=O)N1CCCCC1)NCc1ccccc1 | . | . | . | 18 | . | .
CCOC(=O)C1=C(CC)Nc2ccccc2N=C1NC(=O)c1cc(S(=O)(=O)N(C)C)ccc1Cl | . | . | . | 13 | . | .
C=CCN1C(=O)C(Cc2ccc(C)cc2)S/C1=N/N=C/c1ccco1 (stereo not given) | . | . | . | 14 | . | .
CCOC(=O)c1ccc(NC(=O)COC(=O)c2cccc(Oc3ccccc3)c2)cc1 | . | . | . | 12 | . | .
COc1cccc(-c2cc(C(=O)Nc3nc4ccccc4s3)c3ccccc3n2)c1 | . | . | . | . | . | /
C/C(=N\OC(=O)c1ccc(OC(C)C)cc1)c1ccc(C)c(C)c1 | . | . | . | 12 | . | .
COn1c(SCc2ccccc2)nc2ccccc2c1=O | . | . | . | 12 | . | .
CO/N=C/C(=N\Nc1ccc(OC)cc1)C(=O)c1ccc(OC)cc1 | . | . | . | 12 | . | .
CCOC(=O)/C(=N/Nc1ccccc1)c1csc(Nc2ccccc2)n1 | . | . | . | 16 | . | .
Cc1ccc(S(=O)(=O)NCCC(=O)Nc2ccc(Cl)c(Cl)c2)cc1 | . | . | . | . | . | /
Cc1cccc(COCC(Cc2ccccc2)N2CCN(C(=O)c3cccc(C)c3)CCC2=O)c1 (stereo not given) | . | . | . | . | . | /
SMILES | Insulin prom inh | HMGR II inh | Yeast life ext | RAM network inh | Yeast growth inh | RAM efflux-def
CCCCn1c2ccc(F)cc2c2nnc(NN)nc21 | . | . | / | . | / | /
CCc1ccc(NC(=O)Cn2c3[n+](c4c(F)c(F)ccc42)CCCCC3)cc1 | . | . | / | . | / | /
CN(C)c1ccc(NC(=O)CSc2nnc(-c3cccs3)n2Cc2ccco2)cc1 | . | . | . | . | . | /
CCOC(=O)N1CCC(N(CCN(C)C)C(=S)Nc2cccc(SC)c2)CC1 | . | . | / | 33 | / | .
O=S(=O)(NC1CCCCC1Oc1ccccc1)c1ccc(Cl)cc1 (stereo not given) | . | . | . | . | . | /
CCCC(=O)Oc1c(S(=O)(=O)c2ccc(C)cc2)c(C)nn1C(C)(C)C | . | . | / | 12 | / | .
O=c1c2ccccc2nc(SCc2cccc(F)c2)n1Cc1ccco1 | . | . | . | 14 | . | .
